Test results reported in ChEMBL document CHEMBL1687757, “Many chromosomal genes modulate MarA-mediated multidrug resistance in Escherichia coli” (2010).
Values after ≈ are worked out from the molar mass of the structure shown.

Columns and labels:
Type in all cases: functional
Escherichia coli [1] = experiment: Antibacterial activity against wild-type Escherichia coli BW25113 after 20 hrs by Etest method; settings: BW25113, 20 h
Outline: (§1)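 MICs by Etest strips on Mueller-Hinton plates, following the manufacturer's specifications. Cells came from overnight liquid cultures in LB at 37°C with agitation. Plates were read after 20 h at 37°C. Antibiotics tested were cefoxitin, norfloxacin, chloramphenicol and minocycline.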

Escherichia coli [2] = experiment: Antibacterial activity against MarA-deficient Escherichia coli CR2000 after 20 hrs by Etest method; settings: CR2000, 20 h
Outline: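 Overnight LB-grown cultures (37°C, agitation) of the ΔmarRA strain (BW25113 background) tested on Mueller-Hinton plates with Etest strips per manufacturer's instructions. MIC read after 20 h at 37°C.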

Escherichia coli [3] = experiment: Antibacterial activity against MarA-overexpressing Escherichia coli CR1000 after 20 hrs by Etest method; settings: CR1000, 20 h; outline: as §1
Escherichia coli [4] = experiment: Ratio of MIC for marA-overproducing Escherichia coli CR1000 to MIC for MarA-deficient Escherichia coli CR2000
Outline: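 MICs measured by Etest on Mueller-Hinton plates, read after 20 h at 37°C, for the ΔmarR strain (constitutive chromosomal marA overexpression) and the ΔmarRA strain (BW25113 background), both grown overnight in LB at 37°C. MarA-mediated MDR expressed as the ΔmarR/ΔmarRA MIC ratio.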

Escherichia coli [5] = experiment: Antibacterial activity against marA-overproducing Escherichia coli CR1000 harboring inactivated cspGp gene assessed as MarA-mediated multidrug resistance level by measuring fold change in MIC relative to MarA-deficient Escherichia coli CR2000
Outline: (§2)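 Each inactivated gene was transferred into both the ΔmarR (CR1000) and the ΔmarRA (CR2000) BW25113 backgrounds. Each derivative was grown overnight in LB and tested by Etest on Mueller-Hinton plates, read after 20 h at 37°C, against cefoxitin, norfloxacin, chloramphenicol and minocycline. The MarA-mediated level compares the MIC in the ΔmarR derivative with the MIC in the matching ΔmarRA derivative.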

Escherichia coli [6] = experiment: Antibacterial activity against marA-overproducing Escherichia coli CR1000 harboring inactivated ompR gene assessed as MarA-mediated multidrug resistance level by measuring fold change in MIC relative to MarA-deficient Escherichia coli CR2000; outline: as §2
Escherichia coli [7] = experiment: Antibacterial activity against marA-overproducing Escherichia coli CR1000 harboring inactivated appA gene assessed as MarA-mediated multidrug resistance level by measuring fold change in MIC relative to MarA-deficient Escherichia coli CR2000; outline: as §2
Escherichia coli [8] = experiment: Antibacterial activity against marA-overproducing Escherichia coli CR1000 harboring inactivated degP gene assessed as MarA-mediated multidrug resistance level by measuring fold change in MIC relative to MarA-deficient Escherichia coli CR2000; outline: as §2
Escherichia coli [9] = experiment: Antibacterial activity against marA-overproducing Escherichia coli CR1000 harboring inactivated maoC gene assessed as MarA-mediated multidrug resistance level by measuring fold change in MIC relative to MarA-deficient Escherichia coli CR2000; outline: as §2
Escherichia coli [10] = experiment: Antibacterial activity against marA-overproducing Escherichia coli CR1000 harboring inactivated metL gene assessed as MarA-mediated multidrug resistance level by measuring fold change in MIC relative to MarA-deficient Escherichia coli CR2000; outline: as §2
Escherichia coli [11] = experiment: Antibacterial activity against marA-overproducing Escherichia coli CR1000 harboring inactivated recD gene assessed as MarA-mediated multidrug resistance level by measuring fold change in MIC relative to MarA-deficient Escherichia coli CR2000; outline: as §2
Escherichia coli [12] = experiment: Antibacterial activity against marA-overproducing Escherichia coli CR1000 harboring inactivated treC gene assessed as MarA-mediated multidrug resistance level by measuring fold change in MIC relative to MarA-deficient Escherichia coli CR2000; outline: as §2
Escherichia coli [13] = experiment: Antibacterial activity against marA-overproducing Escherichia coli CR1000 harboring inactivated ynfE gene assessed as MarA-mediated multidrug resistance level by measuring fold change in MIC relative to MarA-deficient Escherichia coli CR2000; outline: as §2
Escherichia coli [14] = experiment: Antibacterial activity against marA-overproducing Escherichia coli CR1000 harboring inactivated mhpT gene assessed as MarA-mediated multidrug resistance level by measuring fold change in MIC relative to MarA-deficient Escherichia coli CR2000; outline: as §2
Escherichia coli [15] = experiment: Antibacterial activity against marA-overproducing Escherichia coli CR1000 harboring inactivated nikD gene assessed as MarA-mediated multidrug resistance level by measuring fold change in MIC relative to MarA-deficient Escherichia coli CR2000; outline: as §2
Escherichia coli [16] = experiment: Antibacterial activity against marA-overproducing Escherichia coli CR1000 harboring inactivated alx gene assessed as MarA-mediated multidrug resistance level by measuring fold change in MIC relative to MarA-deficient Escherichia coli CR2000; outline: as §2
Escherichia coli [17] = experiment: Antibacterial activity against marA-overproducing Escherichia coli CR1000 harboring inactivated metV gene assessed as MarA-mediated multidrug resistance level by measuring fold change in MIC relative to MarA-deficient Escherichia coli CR2000; outline: as §2
Escherichia coli [18] = experiment: Antibacterial activity against marA-overproducing Escherichia coli CR1000 harboring inactivated yfdG gene assessed as MarA-mediated multidrug resistance level by measuring fold change in MIC relative to MarA-deficient Escherichia coli CR2000; outline: as §2
Escherichia coli [19] = experiment: Antibacterial activity against marA-overproducing Escherichia coli CR1000 harboring inactivated yibLp gene assessed as MarA-mediated multidrug resistance level by measuring fold change in MIC relative to MarA-deficient Escherichia coli CR2000; outline: as §2
Escherichia coli [20] = experiment: Antibacterial activity against marA-overproducing Escherichia coli CR1000 harboring inactivated yniDp gene assessed as MarA-mediated multidrug resistance level by measuring fold change in MIC relative to MarA-deficient Escherichia coli CR2000; outline: as §2
Escherichia coli [21] = experiment: Antibacterial activity against marA-overproducing Escherichia coli CR1000 harboring inactivated hns gene assessed as MarA-mediated multidrug resistance level by measuring fold decrease in MIC relative to MarA-deficient Escherichia coli CR2000; design: scale not given: the % may be the effect or the level left; outline: as §2
Escherichia coli [22] = experiment: Antibacterial activity against marA-overproducing Escherichia coli CR1000 harboring inactivated cyaA gene assessed as MarA-mediated multidrug resistance level by measuring fold decrease in MIC relative to MarA-deficient Escherichia coli CR2000; design: scale not given: the % may be the effect or the level left; outline: as §2
Escherichia coli [23] = experiment: Antibacterial activity against marA-overproducing Escherichia coli CR1000 harboring inactivated pcnB gene assessed as MarA-mediated multidrug resistance level by measuring fold decrease in MIC relative to MarA-deficient Escherichia coli CR2000; design: scale not given: the % may be the effect or the level left; outline: as §2
Escherichia coli [24] = experiment: Antibacterial activity against marA-overproducing Escherichia coli CR1000 harboring inactivated acrA gene assessed as MarA-mediated multidrug resistance level by measuring fold decrease in MIC relative to MarA-deficient Escherichia coli CR2000; design: scale not given: the % may be the effect or the level left; outline: as §2
Escherichia coli [25] = experiment: Antibacterial activity against marA-overproducing Escherichia coli CR1000 harboring inactivated acrB gene assessed as MarA-mediated multidrug resistance level by measuring fold decrease in MIC relative to MarA-deficient Escherichia coli CR2000; design: scale not given: the % may be the effect or the level left; outline: as §2
Escherichia coli [26] = experiment: Antibacterial activity against marA-overproducing Escherichia coli CR1000 harboring inactivated tolC gene assessed as MarA-mediated multidrug resistance level by measuring fold decrease in MIC relative to MarA-deficient Escherichia coli CR2000; design: scale not given: the % may be the effect or the level left; outline: as §2
Escherichia coli [27] = experiment: Antibacterial activity against marA-overproducing Escherichia coli CR1000 harboring inactivated damX gene assessed as MarA-mediated multidrug resistance level by measuring fold decrease in MIC relative to MarA-deficient Escherichia coli CR2000; design: scale not given: the % may be the effect or the level left; outline: as §2
Escherichia coli [28] = experiment: Antibacterial activity against marA-overproducing Escherichia coli CR1000 harboring inactivated crp gene assessed as MarA-mediated multidrug resistance level by measuring fold change in MIC relative to MarA-deficient Escherichia coli CR2000; outline: as §2

| Compound | MIC (Escherichia coli [1]) | MIC (Escherichia coli [2]) | MIC (Escherichia coli [3]) | Ratio (Escherichia coli [4]) | Activity (Escherichia coli [5]) | Activity (Escherichia coli [6]) | Activity (Escherichia coli [7]) | Activity (Escherichia coli [8]) | Activity (Escherichia coli [9]) | Activity (Escherichia coli [10]) | Activity (Escherichia coli [11]) | Activity (Escherichia coli [12]) | Activity (Escherichia coli [13]) | Activity (Escherichia coli [14]) | Activity (Escherichia coli [15]) | Activity (Escherichia coli [17]) | Activity (Escherichia coli [18]) | Activity (Escherichia coli [19]) | Activity (Escherichia coli [20]) | Activity (Escherichia coli [21]) | also measured |
| --- | --- | --- | --- | --- | --- | --- | --- | --- | --- | --- | --- | --- | --- | --- | --- | --- | --- | --- | --- | --- | --- |
| CCn1cc(C(=O)O)c(=O)c2cc(F)c(N3CCNCC3)cc21 [NORFLOXACIN] | 0.09 µg/mL (≈ 0.282 µM) | 0.07 µg/mL (≈ 0.219 µM) | 0.21 µg/mL (≈ 0.658 µM) | 3.1 | 91% | 77% | 84% | 91% | 61% | 91% | 77% | 46% | 68% | 91% | 68% | 91% | 91% | 68% | 77% | 23% | Activity (Escherichia coli [16]): 68%; Activity (Escherichia coli [22]): 41%; Activity (Escherichia coli [23]): 23%; Activity (Escherichia coli [24]): 0%; Activity (Escherichia coli [25]): 9%; Activity (Escherichia coli [26]): 0%; Activity (Escherichia coli [27]): 46%; Activity (Escherichia coli [28]): 33% |
| CO[C@@]1(NC(=O)Cc2cccs2)C(=O)N2C(C(=O)O)=C(COC(N)=O)CS[C@@H]21 [CEFOXITIN] | 4 µg/mL (≈ 9.36 µM) | 3.2 µg/mL (≈ 7.49 µM) | 10.6 µg/mL (≈ 24.8 µM) | 3.3 | 54% | 67% | 68% | 94% | 100% | 120% | 80% | 94% | 94% | 68% | 68% | 74% | 68% | 68% | 94% | 19% | Activity (Escherichia coli [22]): 43%; Activity (Escherichia coli [23]): 10%; Activity (Escherichia coli [24]): 16%; Activity (Escherichia coli [25]): 6%; Activity (Escherichia coli [26]): 0%; Activity (Escherichia coli [27]): 40%; Activity (Escherichia coli [28]): 21% |
| O=C(N[C@H](CO)[C@H](O)c1ccc([N+](=O)[O-])cc1)C(Cl)Cl [CHLORAMPHENICOL] | 10.7 µg/mL (≈ 33.1 µM) | 8.1 µg/mL (≈ 25.1 µM) | 23.9 µg/mL (≈ 74 µM) | 3 | 93% | 93% | 93% | 50% | 75% | 100% | 50% | 85% | 93% | 100% | 50% | 75% | 93% | 50% | 125% | 20% | Activity (Escherichia coli [16]): 100%; Activity (Escherichia coli [22]): 46%; Activity (Escherichia coli [23]): 33%; Activity (Escherichia coli [24]): 8%; Activity (Escherichia coli [25]): 8%; Activity (Escherichia coli [26]): 0%; Activity (Escherichia coli [27]): 50%; Activity (Escherichia coli [28]): 29% |
| CN(C)c1ccc(O)c2c1C[C@H]1C[C@H]3[C@H](N(C)C)C(O)=C(C(N)=O)C(=O)[C@@]3(O)C(O)=C1C2=O [MINOCYCLINE] | 3.3 µg/mL (≈ 7.21 µM) | 2.4 µg/mL (≈ 5.25 µM) | 4.9 µg/mL (≈ 10.7 µM) | 2 | 75% | 100% | 100% | 100% | 40% | 100% | 65% | 100% | 100% | 100% | 125% | 65% | 65% | 100% | 50% | 35% | Activity (Escherichia coli [16]): 65%; Activity (Escherichia coli [22]): 32%; Activity (Escherichia coli [23]): 30%; Activity (Escherichia coli [24]): 40%; Activity (Escherichia coli [25]): 40%; Activity (Escherichia coli [26]): 40%; Activity (Escherichia coli [27]): 30%; Activity (Escherichia coli [28]): 38% |
